Experimental data published in article PMC10616755 (RSC Advances, 2023).
Read-outs that look alike come from different tables or passages of the source. Blank lines part the entries; values can stand above or below the compound they belong to.

How the values were obtained:
[1] = tested on: HCT-116; conditions: read-out: Cytotoxic activity IC50 HCT-116, cited from earlier work
[2] = tested on: MCF-7; conditions: read-out: Cytotoxic activity IC50 MCF-7, cited from earlier work
[3] = tested on: HCT-116; experiment: MTT cytotoxicity assay, HCT-116; type: cell-based, human; conditions: for Cytotoxicity grade HCT-116: grade in words in text; for SI (HCT-116): selectivity index WI-38 vs HCT-116
Procedure, shortened: (§1)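 MTT viability assay on human HCT-116 and MCF-7 lines. Each test compound was run at 100, 50, 25, 12.5, 6.25, 3.125 and 1.56 μM, with IC50 determined per cell line.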

[4] = tested on: MCF-7; experiment: MTT cytotoxicity assay, MCF-7; type: cell-based, human; conditions: for Cytotoxicity grade MCF-7: grade in words in text; for SI (MCF-7): selectivity index WI-38 vs MCF-7
Procedure, shortened: as §1

[5] = tested on: BAX; experiment: BAX level; type: cell-based; conditions: control = 1
[6] = tested on: BCL2; experiment: BCL2 level; type: cell-based; conditions: control = 1
[7] = tested on: WI-38; experiment: MTT cytotoxicity on normal lung fibroblast; type: cell-based, human; conditions: read-out: Cytotoxicity on WI-38 IC50; normal cell line, MTT assay
[8] = tested on: caspase-3; experiment: Active caspase-3 level; type: cell-based, human
[9] = tested on: p53; experiment: Active p53 level; type: cell-based, human
[10] = MTT cytotoxicity on normal lung fibroblast; type: cell-based, human; conditions: human, WI-38 normal lung fibroblast cells
[11] = molecular target: VEGFR-2 (Homo sapiens, UniProt P35968); experiment: VEGFR-2; type: biochemical; conditions: VEGFR-2 inhibitory activity IC50
[12] = sorafenib reference value ref 36
[13] = Homo sapiens, HCT-116, read-out: Cytotoxic activity IC50 HCT-116
[14] = Homo sapiens, MCF7, read-out: Cytotoxic activity IC50 MCF-7
[15] = read-out: Cytotoxic activity IC50 HCT-116, MTT assay
[16] = read-out: Cytotoxic activity IC50 MCF-7, MTT assay
[17] = sunitinib reference value ref 34,35

Sequence of VEGFR-2 (P35968 20-1356): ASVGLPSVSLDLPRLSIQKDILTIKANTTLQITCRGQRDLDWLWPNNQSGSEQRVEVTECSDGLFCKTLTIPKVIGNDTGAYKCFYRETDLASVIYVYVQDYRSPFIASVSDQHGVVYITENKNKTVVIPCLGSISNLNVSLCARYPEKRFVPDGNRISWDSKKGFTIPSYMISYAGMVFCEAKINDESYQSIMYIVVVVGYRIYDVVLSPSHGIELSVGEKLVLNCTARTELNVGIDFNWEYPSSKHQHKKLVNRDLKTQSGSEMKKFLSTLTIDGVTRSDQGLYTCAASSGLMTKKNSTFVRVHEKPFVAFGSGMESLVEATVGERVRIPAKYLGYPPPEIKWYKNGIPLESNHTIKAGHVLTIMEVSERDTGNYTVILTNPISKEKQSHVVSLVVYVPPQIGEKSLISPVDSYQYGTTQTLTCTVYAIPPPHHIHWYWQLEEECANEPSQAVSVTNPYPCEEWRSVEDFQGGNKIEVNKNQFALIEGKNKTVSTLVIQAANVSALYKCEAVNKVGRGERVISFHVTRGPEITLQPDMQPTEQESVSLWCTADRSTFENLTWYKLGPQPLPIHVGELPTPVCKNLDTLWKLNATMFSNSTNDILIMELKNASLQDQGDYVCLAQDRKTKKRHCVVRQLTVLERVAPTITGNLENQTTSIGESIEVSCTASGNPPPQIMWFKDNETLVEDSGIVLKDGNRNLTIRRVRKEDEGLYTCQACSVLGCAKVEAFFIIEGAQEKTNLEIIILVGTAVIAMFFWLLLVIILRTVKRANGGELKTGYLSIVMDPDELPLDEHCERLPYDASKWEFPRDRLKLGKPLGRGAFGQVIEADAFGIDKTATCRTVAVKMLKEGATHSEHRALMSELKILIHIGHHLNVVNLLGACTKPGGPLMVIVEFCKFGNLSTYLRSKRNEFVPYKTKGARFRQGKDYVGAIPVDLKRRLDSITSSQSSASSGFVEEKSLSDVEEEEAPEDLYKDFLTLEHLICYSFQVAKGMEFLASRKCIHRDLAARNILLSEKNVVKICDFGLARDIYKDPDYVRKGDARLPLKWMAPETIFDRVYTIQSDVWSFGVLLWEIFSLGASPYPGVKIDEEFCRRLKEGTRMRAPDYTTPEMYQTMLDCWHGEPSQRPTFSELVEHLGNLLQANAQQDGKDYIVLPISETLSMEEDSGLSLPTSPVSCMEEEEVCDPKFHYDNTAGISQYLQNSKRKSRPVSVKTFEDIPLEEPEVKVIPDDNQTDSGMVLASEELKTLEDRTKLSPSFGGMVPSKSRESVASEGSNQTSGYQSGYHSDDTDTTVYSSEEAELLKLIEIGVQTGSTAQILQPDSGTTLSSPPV

Compound: CNC(=O)c1cc(Oc2ccc(NC(=O)Nc3ccc(Cl)c(C(F)(F)F)c3)cc2)ccn1 [Sorafenib]
- IC50 [1, 12]: 18.6 ± 1.9 µM
- IC50 [2, 12]: 16 ± 3.6 µM

Compound: Cc1ccc(NC(=O)CCc2nc3cc(Cl)ccc3[nH]c2=O)cc1 [Compound 11, 3-(6-Chloro-1,2-dihydro-2-oxoquinoxalin-3-yl)-N-p-tolylpropanamide]
- IC50 [3, 13]: 61.4 ± 3.4 µM
- IC50 [4, 14]: 54 ± 3.1 µM

Compound: Cc1ccccc1NC(=O)CCc1nc2cc(Cl)ccc2[nH]c1=O [Compound 13, 3-(6-Chloro-1,2-dihydro-2-oxoquinoxalin-3-yl)-N-o-tolylpropanamide]
- IC50 [3, 13]: 22.2 ± 1.9 µM
- IC50 [4, 14]: 18.9 ± 1.4 µM

Compound: CN[C@@H]1C[C@H]2O[C@@](C)([C@@H]1OC)n1c3ccccc3c3c4c(c5c6ccccc6n2c5c31)C(=O)NC4 [Staurosporine]
- BAX fold change [5]: 7.5517 fold change
- BAX fold change ([5]; listed as staurosporine): 7.55 fold change
- BCL2 fold change [6]: 0.3248 fold change
- BCL2 fold change ([6]; listed as staurosporine): 0.33 fold change

Compound: O=C(CCc1nc2cc(Cl)ccc2[nH]c1=O)Nc1ccc(C(=O)O)cc1 [Compound 16, 4-(3-(6-Chloro-1,2-dihydro-2-oxoquinoxalin-3-yl)propanamido)benzoic acid]
- IC50 [3, 13]: 75.1 ± 3.6 µM
- Cytotoxicity grade HCT-116 [3]: weak (51–100 (weak))
- IC50 [4, 14]: 67.2 ± 3.5 µM
- Cytotoxicity grade MCF-7 [4]: weak (51–100 (weak))

Compound: Cc1cccc(NC(=O)CCc2nc3cc(Cl)ccc3[nH]c2=O)c1 [Compound 12, 3-(6-Chloro-1,2-dihydro-2-oxoquinoxalin-3-yl)-N-m-tolylpropanamide]
- IC50 [3, 13]: 28.4 ± 2.2 µM
- IC50 [4, 14]: 24.6 ± 1.9 µM

Compound: 2,4-Dichloro-N′-(3-(6-chloro-3-oxo-3,4-dihydroquinoxalin-2-yl)-propanoyl) benzohydrazide [Compound 19]
- Cytotoxicity grade HCT-116 [3]: very strong (1–10 (very strong))
- IC50 [3, 15]: 6.18 ± 2.1 µM
- SI (HCT-116) [3]: 11.58
- Cytotoxicity grade MCF-7 [4]: very strong (1–10 (very strong))
- IC50 [4, 16]: 5.11 ± 0.8 µM
- SI (MCF-7) [4]: 14.01
- IC50 [7]: 71.6 ± 2.8 µM

Compound: CCN(CC)CCNC(=O)c1c(C)[nH]c(/C=C2\C(=O)Nc3ccc(F)cc32)c1C [Sunitinib]
- Caspase 3 ([8]; MCF-7 cells, control 47.88 ± 13.15): 384.53 ± 8.40 pg/mL
- Caspase 3 Fld ([8]; vs control): 8.031 fold
- p53 ([9]; MCF-7 cells, control 22.19 ± 8.39): 278.34 ± 5.27 pg/mL
- p53 Fld ([9]; vs control): 12.543 fold
- IC50 [1, 17]: 3.42 ± 0.5 µM
- IC50 [2, 17]: 4.77 ± 0.2 µM

Compound: O=C(CCc1nc2cc(Cl)ccc2[nH]c1=O)Nc1ccccc1 [Compound 5, 3-(6-Chloro-1,2-dihydro-2-oxoquinoxalin-3-yl)-N-phenylpropanamide]
- IC50 [3, 13]: 45.5 ± 2.7 µM
- Cytotoxicity grade HCT-116 [3]: moderate (21–50 (moderate))
- IC50 [4, 14]: 39 ± 2.4 µM
- Cytotoxicity grade MCF-7 [4]: moderate (21–50 (moderate))

Compound: 2-(2-(3-(6-Chloro-3-oxo-3,4-dihydroquinoxalin-2-yl)propanoyl)hydrazine-1-carbonyl) benzoic acid [Compound 21]
- IC50 [3, 15]: 48.2 ± 2.7 µM
- IC50 [4, 16]: 41.5 ± 2.5 µM

Compound: 4-(3-(6-Chloro-1,2-dihydro-2-oxoquinoxalin-3-yl)propaneamido)-4-oxobutanoic acid [Compound 20]
- IC50 [3, 15]: 26.4 ± 3.8 µM
- SI (HCT-116) [3]: 3.52
- IC50 [4, 16]: 10.2 ± 3.3 µM
- SI (MCF-7) [4]: 9.15
- IC50 [7]: 93 ± 2.2 µM

- IC50 [11]: 0.131 µM
Compound: O=C(CCc1nc2cc(Cl)ccc2[nH]c1=O)Nc1ccccc1O [Compound 9, 3-(6-Chloro-1,2-dihydro-2-oxoquinoxalin-3-yl)-N-(2-hydroxyphenyl)propanamide]
- IC50 [3, 13]: 7.19 ± 0.7 µM
- SI (HCT-116) [3]: 11.98
- IC50 [4, 14]: 6.92 ± 0.5 µM
- SI (MCF-7) [4]: 12.44
- IC50 [10]: 86.1 ± 4.1 µM

Compound: COc1cccc2c1C(=O)c1c(O)c3c(c(O)c1C2=O)C[C@@](O)(C(=O)CO)C[C@@H]3O[C@H]1C[C@H](N)[C@H](O)[C@H](C)O1 [DOX, Doxorubicin, reference compound]
- IC50 [3, 13]: 9.27 ± 0.3 µM
- SI (HCT-116) [3]: 0.72
- IC50 [4, 14]: 7.43 ± 0.2 µM
- SI (MCF-7) [4]: 0.9
- IC50 [10]: 6.72 ± 0.5 µM
